Results of several laboratories.
Protocols differ between the studies behind these lines.
Target: Serine/threonine-protein kinase Nek11 (NEK11, Homo sapiens, UniProt Q8NG66)
Residues used in one study (Q8NG66 1-645): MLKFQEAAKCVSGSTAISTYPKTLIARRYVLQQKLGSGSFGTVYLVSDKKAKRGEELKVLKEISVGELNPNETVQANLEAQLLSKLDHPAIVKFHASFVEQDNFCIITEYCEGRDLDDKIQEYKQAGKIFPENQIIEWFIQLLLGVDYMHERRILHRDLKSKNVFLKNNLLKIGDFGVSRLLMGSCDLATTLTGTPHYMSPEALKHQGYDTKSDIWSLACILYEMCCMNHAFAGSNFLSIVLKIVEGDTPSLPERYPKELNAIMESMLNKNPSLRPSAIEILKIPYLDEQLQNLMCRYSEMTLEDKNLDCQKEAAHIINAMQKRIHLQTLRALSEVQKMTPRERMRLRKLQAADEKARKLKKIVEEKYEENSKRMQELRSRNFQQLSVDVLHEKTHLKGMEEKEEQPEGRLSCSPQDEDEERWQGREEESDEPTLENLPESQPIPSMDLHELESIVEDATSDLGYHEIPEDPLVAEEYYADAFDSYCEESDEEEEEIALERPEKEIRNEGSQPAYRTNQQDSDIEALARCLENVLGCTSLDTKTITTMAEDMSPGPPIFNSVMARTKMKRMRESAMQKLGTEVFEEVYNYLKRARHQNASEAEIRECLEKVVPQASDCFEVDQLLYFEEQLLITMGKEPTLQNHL

Structure (SMILES)	read-out	mode	technique	tested at	endpoint	result
CC(C)(C)c1nc2c(s1)c1nc(N)ncc1c1ccc(NS(=O)(=O)c3c(F)cccc3F)c(F)c12	enzyme activity	inhibitor	radiometric	1 µM	remaining activity	60%
CCN(CC)CCNC(=O)c1c(C)[nH]c(/C=C2\C(=O)Nc3ccc(F)cc32)c1C	enzyme activity	inhibitor		0.3 µM	inhibition	16%
Cc1ccc(C(=O)Nc2ccc(CN3CCN(C)CC3)c(C(F)(F)F)c2)cc1C#Cc1cnc2cccnn12	enzyme activity	inhibitor		23.5 nM	remaining activity	83%
Cc1ccc(Nc2nccc(N(C)c3ccc4c(C)n(C)nc4c3)n2)cc1S(N)(=O)=O	enzyme activity	inhibitor		10 µM	inhibition	23%
Nc1ncnc2occ(-c3ccc(NC(=O)Nc4cc(C(F)(F)F)ccc4F)cc3)c12	cell-free assay	inhibitor		20 µM	remaining signal	9.3%
O=C(Nc1cnn(-c2csc(C(=O)NC3COC3)c2)c1)Nc1c(F)cccc1Cl	enzyme activity	inhibitor		5 µM	remaining activity	89.5%
O=C(O)[C@H]1[C@H](Cn2nnc3ccccc3c2=O)CC[C@@H]1C(=O)c1ccc(OCCC2CCOCC2)cc1	cell-free assay		competition with immobilised ligand	1 µM	remaining binding	100%
CCCOc1ccc(OC)c(F)c1C(=O)c1ccc(C(=O)N[C@@H]2CNC[C@H]2NC(=O)c2ccc3[nH]ncc3c2)cc1	enzyme activity	inhibitor		10 µM	remaining activity	45%
COc1cc2ncnc(Nc3ccc(F)c(Cl)c3)c2cc1OCCCN1CCOCC1	cell-free assay			0.5 µM	remaining signal	109%
Cc1c(NC(=O)c2cc(C(N)=O)nc3cc(F)ccc23)c(C(F)(F)F)nn1Cc1ccc(C#N)cc1	cell-free assay		competition with immobilised ligand	1 µM	remaining binding	100%
Clc1ccc(Nc2nnc(Cc3ccncc3)c3ccccc23)cc1	cell-free assay			0.5 µM	remaining signal	87%
CN1CCN(c2cnc3c(C4CCN(C(=O)c5ccc(OC(F)(F)F)cc5N)CC4)ncnc3c2)CC1	cell-free assay		competition with immobilised ligand	1 µM	remaining binding	100%
Cc1cnc(NC2CCOCC2)nc1-n1cnc(C(=O)NC(CN)c2cc(F)cc(Cl)c2)c1 (centres unmarked)	enzyme activity	inhibitor	radiometric	1 µM	remaining activity	81%
CN1CC(Oc2cnc(C#N)cc2-c2ccn3nc(NC(=O)C4CC4)cc3c2)C1	enzyme activity	inhibitor		1 µM	inhibition	11%
COc1cc(-c2cn(C3CCc4c(F)cccc4N(CC(F)(F)F)C3=O)nn2)ccc1-n1cnc(C)c1 (centres unmarked)	cell-free assay		competition with immobilised ligand	1 µM	remaining binding	100%
O=C1NC(=O)c2cc(Nc3ccc(F)cc3)c(Nc3ccc(F)cc3)cc21	cell-free assay			0.5 µM	remaining signal	103%
CCC(=O)N[C@H]1CC[C@@H](C(=O)N(C)c2ccc(-c3nc4ccccc4o3)cc2)C1	cell-free assay		competition with immobilised ligand	1 µM	remaining binding	86%
CNC(=O)c1cc(Oc2ccc(NC(=O)Nc3ccc(Cl)c(C(F)(F)F)c3)cc2)ccn1	enzyme activity	inhibitor		0.3 µM	inhibition	5%
C#Cc1cccc(Nc2ncnc3cc(OCCOC)c(OCCOC)cc23)c1	cell-free assay			0.5 µM	remaining signal	114%
CC1=C(C#N)C(c2ccc3c(c2)c(NC(=O)c2ccccc2C)nn3C)C(C#N)=C(C)N1	cell-free assay		competition with immobilised ligand	1 µM	remaining binding	96%
